# Activity calls are given as the source filed them. No cut-off for these calls is given here.
# Key:
# [1] = molecular target: T1, Potassium voltage-gated channel subfamily A member 4 (Homo sapiens, UniProt P22459); test: Inhibition of Kv1.4 channel inactivation expressed in xenopus oocytes by voltage clamp assay; assay type: cell-based, Oocyte
# Summary of the method: (§1)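 Kv1.4 expressed in stage V–VI Xenopus oocytes and recorded 1–4 days after injection. Two-electrode voltage clamp in perfused ND-96 (pH 7.6), held at −80 mV with 200 ms steps to +50 mV. Compound up to 50 µM, current followed 2–8 min after application. Disinactivation = 100·Iss/Ipeak, three experiments.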
# Mus musculus [2] = test: Anticonvulsant activity in ip dosed CF1 mouse assessed as inhibition of pentylenetetrazole-induced seizure; assay type: functional
# Summary of the method: (§2)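 Male CF-1 mice, 20–25 g, free access to food and water. Compound in 2% Tween 80/1% methylcellulose/saline given ip 30 min before PTZ 85 mg/kg sc. Mice observed 30 min in individual chambers. Groups of eight scored for presence or absence of clonic seizure (forelimb and hindlimb paddling with loss of righting). ED50 in mg/kg, or number of mice seizing out of eight.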
# [3] = molecular target: T2, A-type voltage-gated potassium channel KCND2 (Homo sapiens) (UniProt Q9NZV8); test: Inhibition of Kv4.2 channel inactivation expressed in xenopus oocytes at 30 uM by voltage clamp assay; assay type: cell-based; details: Oocyte
# T2 sequence (whole entry): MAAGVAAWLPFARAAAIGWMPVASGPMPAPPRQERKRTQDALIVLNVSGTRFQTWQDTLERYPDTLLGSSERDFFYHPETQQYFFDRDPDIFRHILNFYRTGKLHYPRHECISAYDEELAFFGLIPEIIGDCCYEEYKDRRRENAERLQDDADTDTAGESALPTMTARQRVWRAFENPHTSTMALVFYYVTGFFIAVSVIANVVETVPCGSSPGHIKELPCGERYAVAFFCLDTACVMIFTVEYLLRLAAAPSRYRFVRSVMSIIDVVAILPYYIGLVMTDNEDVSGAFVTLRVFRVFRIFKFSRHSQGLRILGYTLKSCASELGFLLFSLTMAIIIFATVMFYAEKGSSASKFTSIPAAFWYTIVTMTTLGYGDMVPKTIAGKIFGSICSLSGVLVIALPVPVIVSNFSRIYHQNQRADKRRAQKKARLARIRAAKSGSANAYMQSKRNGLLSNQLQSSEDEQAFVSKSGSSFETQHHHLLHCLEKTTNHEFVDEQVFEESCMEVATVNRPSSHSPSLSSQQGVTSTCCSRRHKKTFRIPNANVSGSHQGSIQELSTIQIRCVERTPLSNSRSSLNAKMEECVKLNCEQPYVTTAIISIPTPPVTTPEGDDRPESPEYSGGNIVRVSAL
# [4] = molecular target: T3, Potassium voltage-gated channel subfamily A member 1 (Homo sapiens, UniProt Q09470); test: Inhibition of Kvbeta-1-mediated inactivation of Kv1.1 channel expressed in xenopus oocytes by voltage clamp assay; assay type: cell-based, Oocyte
# T3 sequence (Q09470 whole entry, the tested form may be a part): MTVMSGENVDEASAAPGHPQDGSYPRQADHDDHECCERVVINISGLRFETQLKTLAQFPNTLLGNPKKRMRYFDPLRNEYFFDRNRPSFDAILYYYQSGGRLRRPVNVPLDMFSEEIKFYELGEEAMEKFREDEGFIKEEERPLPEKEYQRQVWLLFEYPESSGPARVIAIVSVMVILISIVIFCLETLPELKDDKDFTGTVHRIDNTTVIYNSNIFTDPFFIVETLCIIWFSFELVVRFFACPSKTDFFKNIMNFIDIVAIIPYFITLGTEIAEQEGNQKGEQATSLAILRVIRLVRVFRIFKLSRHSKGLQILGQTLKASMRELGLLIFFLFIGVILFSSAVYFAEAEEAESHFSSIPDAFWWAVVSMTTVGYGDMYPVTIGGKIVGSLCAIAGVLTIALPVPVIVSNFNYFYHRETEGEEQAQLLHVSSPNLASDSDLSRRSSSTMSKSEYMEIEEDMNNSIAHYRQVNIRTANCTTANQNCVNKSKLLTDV
# Summary of the method: (§3)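 Stage V–VI Xenopus oocytes injected with ~0.5–5 ng mRNA and kept 1–4 days in ND-96 (pH 7.6). Either Kv1.1 plus Kvβ1 RNA at 1:160, or a chimera (Kvβ1 residues 1–70 fused through a Ser to Kv1.1 N-terminus). Two-electrode clamp in perfused ND-96 with 3 M KCl electrodes. Held at −80 mV, stepped 200 ms to +50 mV. Disinactivation = 100·Iss/Ipeak, ≥3 experiments, mean ± SEM. EC50 from logistic fit.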
# [5] = molecular target: T4, Voltage-gated potassium channel subfamily A member 1/beta-1 (Homo sapiens, UniProt Q09470+Q14722); test: Inhibition of Kv1.1/Kvbeta1 N terminal chimera channel inactivation expressed in xenopus oocytes by voltage clamp assay; assay type: cell-based, Oocyte; summary of the method: as §3
# T4 sequence (Q09470 whole entry): as the sequence (Q09470 whole entry, the tested form may be a part) above
# T4 sequence (Q14722 whole entry): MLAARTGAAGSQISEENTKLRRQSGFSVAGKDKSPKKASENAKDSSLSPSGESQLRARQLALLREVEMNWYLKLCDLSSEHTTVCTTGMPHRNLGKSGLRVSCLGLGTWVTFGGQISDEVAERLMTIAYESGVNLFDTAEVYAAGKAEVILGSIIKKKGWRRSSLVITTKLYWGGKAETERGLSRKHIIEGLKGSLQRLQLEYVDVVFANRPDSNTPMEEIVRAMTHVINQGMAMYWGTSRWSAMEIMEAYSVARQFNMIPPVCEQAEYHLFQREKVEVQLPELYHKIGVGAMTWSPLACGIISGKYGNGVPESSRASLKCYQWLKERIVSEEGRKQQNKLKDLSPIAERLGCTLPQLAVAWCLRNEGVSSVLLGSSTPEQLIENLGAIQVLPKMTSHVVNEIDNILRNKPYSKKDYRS
# [6] = molecular target: T3, Potassium voltage-gated channel subfamily A member 1; test: Inhibition of Kvbeta-1-mediated inactivation of Kv1.1 channel expressed in xenopus oocytes at 200 uM by voltage clamp assay; assay type: cell-based; design: scale not given: the % may be the effect or the level left; details: Oocyte
# [7] = molecular target: T3, Potassium voltage-gated channel subfamily A member 1; test: Inhibition of Kvbeta-1-mediated inactivation of Kv1.1 channel expressed in xenopus oocytes at 50 uM by voltage clamp assay; assay type: cell-based; design: scale not given: the % may be the effect or the level left; details: Oocyte; summary of the method: as §3
# [8] = molecular target: T3, Potassium voltage-gated channel subfamily A member 1; test: Inhibition of Kv-beta-1 mediated inactivation of Kv1.1 channel assessed as intracellular calcium accumulation in Tsa201 cells at 50 uM by FLIPR assay; assay type: cell-based
# Summary of the method: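 Tsa201 cells plated at 50,000/well and used the following day. Loaded with 3 µM Fluo-4 AM in HBSS with 2.5 mM probenecid, 60 min at 37 °C, then washed into calcium-free HBSS. Baseline read 5 s, compound added at final 50 µM (A23187 reference at 10 µM), fluorescence followed 3 min. Signal normalized to background. BAPTA-AM 10 µM counter-check for autofluorescence.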
# [9] = molecular target: T3, Potassium voltage-gated channel subfamily A member 1; test: Inhibition of Kv-beta-1 mediated inactivation of Kv1.1 channel assessed as intracellular calcium accumulation in Tsa201 cells at 50 uM by FLIPR assay
# Mus musculus [10] = test: Anticonvulsant activity in CF1 mouse assessed as inhibition of pentylenetetrazole-induced seizure at 100 mg/kg, ip; assay type: functional, organism-based; design: dose 100 mg/kg; summary of the method: as §2
# [11] = molecular target: T4, Voltage-gated potassium channel subfamily A member 1/beta-1; test: Inhibition of Kv1.1/Kvbeta1 N terminal chimera channel inactivation expressed in xenopus oocytes at 50 uM by voltage clamp assay; assay type: cell-based; design: scale not given: the % may be the effect or the level left; details: Oocyte; summary of the method: as §3
# [12] = molecular target: T1, Potassium voltage-gated channel subfamily A member 4; test: Inhibition of Kv1.4 channel inactivation expressed in xenopus oocytes at 50 uM by voltage clamp assay; assay type: cell-based; design: scale not given: the % may be the effect or the level left; details: Oocyte; summary of the method: as §1
# [13] = molecular target: T3, Potassium voltage-gated channel subfamily A member 1; test: Inhibition of Kvbeta-1-mediated inactivation of Kv1.1 channel expressed in xenopus oocytes at 150 uM by voltage clamp assay; assay type: cell-based; design: scale not given: the % may be the effect or the level left; details: Oocyte
# T1 sequence (P22459 whole entry, the tested form may be a part): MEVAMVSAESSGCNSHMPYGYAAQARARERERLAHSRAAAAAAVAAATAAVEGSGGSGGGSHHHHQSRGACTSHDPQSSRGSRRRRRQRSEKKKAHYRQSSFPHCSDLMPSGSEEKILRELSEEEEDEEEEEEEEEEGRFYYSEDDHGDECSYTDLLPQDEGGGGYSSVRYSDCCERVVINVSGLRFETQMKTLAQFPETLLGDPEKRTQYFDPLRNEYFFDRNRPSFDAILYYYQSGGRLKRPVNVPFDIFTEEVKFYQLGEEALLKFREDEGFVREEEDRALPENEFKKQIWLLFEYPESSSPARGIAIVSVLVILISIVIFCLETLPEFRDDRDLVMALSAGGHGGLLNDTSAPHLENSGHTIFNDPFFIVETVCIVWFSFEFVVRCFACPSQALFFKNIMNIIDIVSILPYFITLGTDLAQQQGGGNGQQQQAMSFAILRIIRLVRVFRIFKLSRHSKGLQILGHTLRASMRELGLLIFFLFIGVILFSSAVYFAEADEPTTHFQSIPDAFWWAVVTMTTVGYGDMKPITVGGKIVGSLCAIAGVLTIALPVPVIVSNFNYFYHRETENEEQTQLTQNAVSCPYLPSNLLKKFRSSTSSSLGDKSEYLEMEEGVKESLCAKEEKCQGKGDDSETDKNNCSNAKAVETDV
SMILES,ED50 (Mus musculus [2]) [mg/kg],Activity [3],Activity [7] [%],other results
CC1(C)OCC(Br)([N+](=O)[O-])CO1,139,inactive,–,EC50 [1]: 2.3 µM; EC50 [4]: 4.3 µM; EC50 [5]: 16.7 µM
CC1(C)CC(=O)C(C(=O)Nc2cccc(C(F)(F)F)c2)C(=O)C1,32,inactive,18.5,Activity [6]: 40%
O=C(Nc1ccc([N+](=O)[O-])cc1)C1C(=O)C2=C(CCCC2)C1=O,–,inactive,96.3,Activity [8]: Active; Activity [9]: Active; Activity (Mus musculus [10]): inactive
CC1(c2ccccc2)NC(=O)N(C(=O)/C=C/c2ccc(F)cc2)C1=O (stereo not drawn),–,inactive,52.5,Activity [11]: 34%
O=[N+]([O-])C1(Br)COC(c2ccccc2)OC1 (stereo not drawn),–,inactive,–,EC50 [1]: 1.3 µM; EC50 [4]: 7.1 µM; EC50 [5]: 8.9 µM
C[C@@]1(c2ccccc2)NC(=O)N(C(=O)C2=Cc3cc(Cl)ccc3OC2)C1=O,–,inactive,18.8,Activity [11]: 37%
CC1(C)CC(=O)C(C(=O)Nc2ccc(Cl)cc2C(F)(F)F)C(=O)C1,66,inactive,–,Activity [12]: 5%; Activity [13]: 45%

# — ChEMBL document CHEMBL1143977, “Disruption of Kv1.1 N-type inactivation by novel small molecule inhibitors (disinactivators)” (Bioorg Med Chem, 2008)
